The text below walks through data of ChEMBL document CHEMBL1125919, “Water-soluble cholesteryl-containing phosphorothioate monogalactosides: synthesis, properties, and use in lowering blood cholesterol by directing plasma lipoproteins to the liver” (1991).

Assay [1] is filed under the species Rattus norvegicus. Put plainly: Effects of N-acetyl-glucosamine on compound stimulated liver association of [125I]LDL measured in liver of rats. The class given is functional. In a few lines:
(§1)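 Glycolipid mixed with [125I]LDL at 0.3 mg/mg apolipoprotein or with [125I]HDL at 1.0 mg/mg, then held 10 min at room temperature. The mixture was given intravenously at 50 μg apolipoprotein/kg to pentobarbital-anaesthetized male Wistar rats. N-acetylgalactosamine, N-acetylglucosamine (both 400 mg/kg) or PBS was preinjected 1 min before. At 5 min, TCA-precipitable serum radioactivity and liver-associated radioactivity were measured as % of dose. Mean ± SEM, 3–4 rats; Wilcoxon two-sample test.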

For assay [2], the species on record is Rattus norvegicus. Put plainly: Effects of N-acetyl-galactosamine on compound stimulated liver association of [125I]LDL measured in serum of rats. The class given is functional. The method in brief: as §1
The species named for assay [3] is Homo sapiens. Put plainly: Cholesterol in the high density lipoprotein (HDL) along with compound was measured in human serum. The class given is functional. In a few lines: (§2)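 Human serum (1.6 mL) mixed with 0.4 mL of a 10 mM glycolipid solution in PBS (2 mM final), or with PBS alone, for 10 min at room temperature. Density-gradient ultracentrifugation in KBr/NaCl then gave VLDL (d<1.006), LDL (1.006–1.063), HDL (1.063–1.210) and LPDS (d>1.210 g/mL) fractions. Each fraction was dialyzed against PBS and assayed for cholesterol and carbohydrate, reported as total μg per fraction.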

The species entered for assay [4] is Homo sapiens. Put plainly: Carbohydrate in the very low density lipoprotein (VLDL) along with compound was measured in human serum. The class given is functional. In a few lines:
as §2

Assay [5] is filed under the species Homo sapiens. Put plainly: Carbohydrate in the very low density lipoprotein (VLDL) along with compound was measured in human serum.
The species named for assay [6] is Homo sapiens. Nature of the assay: Carbohydrate in the high density lipoprotein (HDL) along with compound was measured in human serum.
For assay [7], the species on record is Homo sapiens. Put plainly: Cholesterol in the Lipoprotein -deficient serum(LPDS) along with compound was measured in human serum. It is filed as functional. In a few lines: as §2
For assay [8], the species on record is Homo sapiens. Put plainly: Cholesterol in the very low density lipoprotein (VLDL) along with compound was measured in human serum. The class given is functional. The method in brief: as §2
The species named for assay [9] is Homo sapiens. Nature of the assay: Carbohydrate in the low density lipoprotein (LDL) along with compound was measured in human serum. The class given is functional. The method in brief: as §2
The species entered for assay [10] is Rattus norvegicus. Nature of the assay: Effects of N-acetyl-galactosamine on compound stimulated liver association of [125I]LDL measured in liver of rats. It is filed as functional. In a few lines: as §1
Assay [11] is filed under the species Rattus norvegicus. Put plainly: Effects of N-acetyl-galactosamine on compound stimulated liver association of [125I]HDL measured in liver of rats. It is filed as functional. The method in brief:
as §1

For assay [12], the species on record is Rattus norvegicus. Nature of the assay: Effects of N-acetyl-glucosamine on compound stimulated liver association of [125I]HDL measured in liver of rats. It is filed as functional. The method in brief:
as §1

For assay [13], the species on record is Homo sapiens. Nature of the assay: Cholesterol in the Total along with compound was measured in human serum. The class given is functional. The method in brief: as §2
Assay [14] in a line: Ratio of carbohydrate in HDL to cholesterol level in HDL. It is filed as functional. In a few lines:
(§3)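 Same serum incubation (2 mM final, 10 min, room temperature) and density-gradient fractionation into LDL and HDL. The ratio is μg carbohydrate per μg total cholesterol in each fraction. Values in parentheses compare the ratio with the PBS-only serum lipoproteins.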

The species named for assay [15] is Rattus norvegicus. Nature of the assay: Effects of N-acetyl-glucosamine on compound stimulated liver association of [125I]HDL measured in preinjcted rats. The class given is functional. The method in brief: as §1
Assay [16] is filed under the species Rattus norvegicus. Put plainly: Effects of N-acetyl-galactosamine on compound stimulated liver association of [125I]HDL measured in serum of rats. It is filed as functional. The method in brief:
as §1

The species named for assay [17] is Homo sapiens. Put plainly: Carbohydrate in the Total along with compound was measured in human serum. The class given is functional. In a few lines: as §2
The species named for assay [18] is Homo sapiens. Put plainly: Cholesterol in the low density lipoprotein (LDL) along with compound was measured in human serum. The class given is functional. In a few lines: as §2
The nature of assay [19]: Ratio of carbohydrate in LDL to cholesterol level in LDL. It is filed as functional. The method in brief: as §3
For assay [20], the species on record is Homo sapiens. Put plainly: Carbohydrate in the Lipoprotein -deficient serum(LPDS) along with compound was measured in human serum. It is filed as functional. The method in brief:
as §2

For assay [21], the species on record is Rattus norvegicus. Put plainly: Effects of N-acetyl-glucosamine on compound stimulated liver association of [125I]-LDL measured in serum of rats. The class given is functional. The method in brief: as §1
The species entered for assay [22] is Homo sapiens. Put plainly: Carbohydrate in the high density lipoprotein (HDL) along with compound was measured in human serum. It is filed as functional. In a few lines: as §2

Regarding `CC(C)CCCC(C)C1CCC2C3CC=C4CC(OCCOCCOCCOCCOP(O)(=S)OCCO[C@@H]5O[C@H](CO)[C@H](O)[C@H](O)[C@H]5O)CCC4(C)C3CCC12C` (stereo not given in full), the Dose stood at 61.6% in assay [1]; 92.2% in assay [2]; 5.1% in assay [10]; 5.8% in assay [11]; 22.2% in [12]; 61.1% in [15]. The results for the Dose in assay [16] and in [21] were 78.8% and 29.3%, respectively. Moreover, the Cholesterol was 627 µg in assay [3]; 70 µg in assay [7]; 104 µg in [8]; 1850 µg in assay [13]; 1048 µg in assay [18]. Further, the Carbohydrate in [4] was determined as 100 µg; in assay [5], 100 µg; in assay [6], 500 µg; in assay [9] it was 480 µg; in assay [17] it was 2790 µg; in assay [20], 1710 µg. For the same molecule, the Ratio in [14] worked out at 0.8; in assay [19], 0.45.
Consider `CC(C)CCCC(C)C1CCC2C3CC=C4CC(OCCOCCOCCOCCOP(O)(=S)OCCOCCOCCSC5OC(CO)C(O)C(O)C5O)CCC4(C)C3CCC12C` (stereo not given), for which the Cholesterol in assay [3] was 484 µg; in assay [7], 66 µg; in assay [8], 101 µg; in assay [13] it was 1947 µg; in assay [18] it was 1296 µg. Besides, the Carbohydrate in [4] was found to be 100 µg; in [9] it was 520 µg; in assay [17], 2730 µg; in assay [22] it was 390 µg; in [20], 1720 µg. The results for the Ratio in [14] and in [19] were 0.81 and 0.4, respectively.
Turning to `CC(C)CCCC(C)C1CCC2C3CC=C4CC(OCCOCCOCCOCCOP(O)(=S)OCCSC5OC(CO)C(O)C(O)C5O)CCC4(C)C3CCC12C` (stereo not given), the Cholesterol in assay [3] came out at 500 µg; in [7], 85 µg; in assay [8] it was 108 µg; in assay [13] it was 1885 µg; in assay [18] it was 1161 µg. Also, the Carbohydrate was determined as 80 µg in assay [4]; 460 µg in [6]; 580 µg in assay [9]; 2710 µg in assay [17]; 1590 µg in assay [20]. The Ratio in assay [14] amounted to 0.92; in [19] it was 0.5.
